Source: ChEMBL document CHEMBL3414540, “Synthesis, crystal structure and effect of indeno[1,2-b]indole derivatives on prostate cancer in vitro. Potential effect against MMP-9” (Eur J Med Chem, 2015)
≈ marks a conversion by molar mass, not a printed value.

Tested on: not listed separately
Experiment: (§1) Cytotoxicity against human PC3 cells after 72 hrs by XTT assay
Assay type: functional, cell-based
Conditions: PC-3, 72 h
In short: (§2)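 Compounds in DMSO (5-100 µg/ml, final DMSO <0.2%) were added for 72 h. XTT was then added (4 h, 37°C) and formazan read at 492 nm. IC50 is the 50% viability drop versus vehicle. Three experiments, five wells each, mean ± SEM.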

Row | SMILES | IC50
1 | COc1cccc(N2C3=C(C(=O)CCC3)[C@]3(O)C(=O)c4ccccc4[C@]23O)c1 (racemic) | > 100 µg/mL
2 | Cc1ccc(N2C3=C(C(=O)CC(C)(C)C3)[C@]3(O)C(=O)c4ccccc4[C@]23O)cc1C (racemic) | > 100 µg/mL
3 | Cc1ccc(N2C3=C(C(=O)CC(C)(C)C3)[C@]3(O)C(=O)c4ccccc4[C@]23O)cc1 (racemic) | > 100 µg/mL
4 | Cc1ccc(N2C3=C(C(=O)CCC3)[C@]3(O)C(=O)c4ccccc4[C@]23O)c(C)c1 (racemic) | > 100 µg/mL
5 | Cc1ccc(N2C3=C(C(=O)CCC3)[C@]3(O)C(=O)c4ccccc4[C@]23O)cc1 (racemic) | > 100 µg/mL
6 | Cc1cc(N)c2ccccc2[n+]1CCCCCCCCCC[n+]1c(C)cc(N)c2ccccc21 [DEQUALINIUM] | 24.6 µg/mL
7 | Cc1cc(C)cc(N2C3=C(C(=O)CCC3)[C@]3(O)C(=O)c4ccccc4[C@]23O)c1 (racemic) | > 100 µg/mL
8 | Cc1ccc(N2C3=C(C(=O)CCC3)[C@]3(O)C(=O)c4ccccc4[C@]23O)cc1C (racemic) | > 100 µg/mL
9 | Cc1ccc(N2C3=C(C(=O)CC(C)(C)C3)[C@]3(O)C(=O)c4ccccc4[C@]23O)c(C)c1 (racemic) | > 100 µg/mL
10 | O=C1CCCC2=C1[C@]1(O)C(=O)c3ccccc3[C@]1(O)N2c1ccc(Cl)cc1 (racemic) | 67.9 µg/mL (≈ 178 µM)
11 | Cc1cccc(N2C3=C(C(=O)CC(C)(C)C3)[C@]3(O)C(=O)c4ccccc4[C@]23O)c1 (racemic) | > 100 µg/mL
12 | CC1(C)CC(=O)C2=C(C1)N(c1ccc(Cl)cc1)[C@@]1(O)c3ccccc3C(=O)[C@@]21O (racemic) | 76.6 µg/mL (≈ 187 µM)
13 | COc1ccccc1N1C2=C(C(=O)CCC2)[C@]2(O)C(=O)c3ccccc3[C@]12O (racemic) | > 100 µg/mL
14 | COc1ccc(N2C3=C(C(=O)CC(C)(C)C3)[C@]3(O)C(=O)c4ccccc4[C@]23O)cc1OC (racemic) | > 100 µg/mL
15 | Cc1ccccc1N1C2=C(C(=O)CC(C)(C)C2)[C@]2(O)C(=O)c3ccccc3[C@]12O (racemic) | > 100 µg/mL
16 | CC1(C)CC(=O)C2=C(C1)N(c1ccc(Br)cc1)[C@@]1(O)c3ccccc3C(=O)[C@@]21O (racemic) | > 100 µg/mL
17 | COc1cccc(N2C3=C(C(=O)CC(C)(C)C3)[C@]3(O)C(=O)c4ccccc4[C@]23O)c1 (racemic) | > 100 µg/mL

Tested on: PC-3
Experiment: as §1
Assay type: functional, cell-based
Conditions: not given
In short: as §2

Row | SMILES | inhibition
18 | Cc1cc(N)c2ccccc2[n+]1CCCCCCCCCC[n+]1c(C)cc(N)c2ccccc21 [DEQUALINIUM] | Dose-dependent effect
19 | O=C1CCCC2=C1[C@]1(O)C(=O)c3ccccc3[C@]1(O)N2c1ccc(Cl)cc1 (racemic) | Dose-dependent effect
20 | CC1(C)CC(=O)C2=C(C1)N(c1ccc(Cl)cc1)[C@@]1(O)c3ccccc3C(=O)[C@@]21O (racemic) | Dose-dependent effect

Tested on: LNCaP
Experiment: Cytotoxicity against human LNCAP cells after 72 hrs by XTT assay
Assay type: functional, cell-based
Conditions: not given
In short: as §2

Row | SMILES | IC50 | inhibition
21 | COc1cccc(N2C3=C(C(=O)CCC3)[C@]3(O)C(=O)c4ccccc4[C@]23O)c1 (racemic) | > 100 µg/mL | –
22 | Cc1ccc(N2C3=C(C(=O)CC(C)(C)C3)[C@]3(O)C(=O)c4ccccc4[C@]23O)cc1C (racemic) | > 100 µg/mL | –
23 | Cc1ccc(N2C3=C(C(=O)CC(C)(C)C3)[C@]3(O)C(=O)c4ccccc4[C@]23O)cc1 (racemic) | > 100 µg/mL | –
24 | Cc1ccc(N2C3=C(C(=O)CCC3)[C@]3(O)C(=O)c4ccccc4[C@]23O)c(C)c1 (racemic) | > 100 µg/mL | –
25 | Cc1ccc(N2C3=C(C(=O)CCC3)[C@]3(O)C(=O)c4ccccc4[C@]23O)cc1 (racemic) | > 100 µg/mL | –
26 | Cc1cc(N)c2ccccc2[n+]1CCCCCCCCCC[n+]1c(C)cc(N)c2ccccc21 [DEQUALINIUM] | 4.94 µg/mL | Dose-dependent effect
27 | Cc1cc(C)cc(N2C3=C(C(=O)CCC3)[C@]3(O)C(=O)c4ccccc4[C@]23O)c1 (racemic) | > 100 µg/mL | –
28 | Cc1ccc(N2C3=C(C(=O)CCC3)[C@]3(O)C(=O)c4ccccc4[C@]23O)cc1C (racemic) | > 100 µg/mL | –
29 | Cc1ccc(N2C3=C(C(=O)CC(C)(C)C3)[C@]3(O)C(=O)c4ccccc4[C@]23O)c(C)c1 (racemic) | > 100 µg/mL | –
30 | O=C1CCCC2=C1[C@]1(O)C(=O)c3ccccc3[C@]1(O)N2c1ccc(Cl)cc1 (racemic) | 79.2 µg/mL (≈ 207 µM) | Dose-dependent effect
31 | Cc1cccc(N2C3=C(C(=O)CC(C)(C)C3)[C@]3(O)C(=O)c4ccccc4[C@]23O)c1 (racemic) | > 100 µg/mL | –
32 | CC1(C)CC(=O)C2=C(C1)N(c1ccc(Cl)cc1)[C@@]1(O)c3ccccc3C(=O)[C@@]21O (racemic) | 66.2 µg/mL (≈ 162 µM) | Dose-dependent effect
33 | COc1ccccc1N1C2=C(C(=O)CCC2)[C@]2(O)C(=O)c3ccccc3[C@]12O (racemic) | > 100 µg/mL | –
34 | COc1ccc(N2C3=C(C(=O)CC(C)(C)C3)[C@]3(O)C(=O)c4ccccc4[C@]23O)cc1OC (racemic) | > 100 µg/mL | –
35 | Cc1ccccc1N1C2=C(C(=O)CC(C)(C)C2)[C@]2(O)C(=O)c3ccccc3[C@]12O (racemic) | > 100 µg/mL | –
36 | CC1(C)CC(=O)C2=C(C1)N(c1ccc(Br)cc1)[C@@]1(O)c3ccccc3C(=O)[C@@]21O (racemic) | > 100 µg/mL | –
37 | COc1cccc(N2C3=C(C(=O)CC(C)(C)C3)[C@]3(O)C(=O)c4ccccc4[C@]23O)c1 (racemic) | > 100 µg/mL | –

Tested on: not listed separately
Experiment: (§3) Cytotoxicity against rat MAT-LyLu cells after 72 hrs by XTT assay
Assay type: functional, cell-based
Conditions: MAT-Ly-Lu
In short: as §2

Row | SMILES | IC50
38 | COc1cccc(N2C3=C(C(=O)CCC3)[C@]3(O)C(=O)c4ccccc4[C@]23O)c1 (racemic) | > 100 µg/mL
39 | Cc1ccc(N2C3=C(C(=O)CC(C)(C)C3)[C@]3(O)C(=O)c4ccccc4[C@]23O)cc1C (racemic) | > 100 µg/mL
40 | Cc1ccc(N2C3=C(C(=O)CC(C)(C)C3)[C@]3(O)C(=O)c4ccccc4[C@]23O)cc1 (racemic) | > 100 µg/mL
41 | Cc1ccc(N2C3=C(C(=O)CCC3)[C@]3(O)C(=O)c4ccccc4[C@]23O)c(C)c1 (racemic) | > 100 µg/mL
42 | Cc1ccc(N2C3=C(C(=O)CCC3)[C@]3(O)C(=O)c4ccccc4[C@]23O)cc1 (racemic) | > 100 µg/mL
43 | Cc1cc(N)c2ccccc2[n+]1CCCCCCCCCC[n+]1c(C)cc(N)c2ccccc21 [DEQUALINIUM] | 10.3 µg/mL
44 | Cc1cc(C)cc(N2C3=C(C(=O)CCC3)[C@]3(O)C(=O)c4ccccc4[C@]23O)c1 (racemic) | > 100 µg/mL
45 | Cc1ccc(N2C3=C(C(=O)CCC3)[C@]3(O)C(=O)c4ccccc4[C@]23O)cc1C (racemic) | > 100 µg/mL
46 | Cc1ccc(N2C3=C(C(=O)CC(C)(C)C3)[C@]3(O)C(=O)c4ccccc4[C@]23O)c(C)c1 (racemic) | > 100 µg/mL
47 | O=C1CCCC2=C1[C@]1(O)C(=O)c3ccccc3[C@]1(O)N2c1ccc(Cl)cc1 (racemic) | > 100 µg/mL
48 | Cc1cccc(N2C3=C(C(=O)CC(C)(C)C3)[C@]3(O)C(=O)c4ccccc4[C@]23O)c1 (racemic) | > 100 µg/mL
49 | CC1(C)CC(=O)C2=C(C1)N(c1ccc(Cl)cc1)[C@@]1(O)c3ccccc3C(=O)[C@@]21O (racemic) | > 100 µg/mL
50 | COc1ccccc1N1C2=C(C(=O)CCC2)[C@]2(O)C(=O)c3ccccc3[C@]12O (racemic) | > 100 µg/mL
51 | COc1ccc(N2C3=C(C(=O)CC(C)(C)C3)[C@]3(O)C(=O)c4ccccc4[C@]23O)cc1OC (racemic) | > 100 µg/mL
52 | Cc1ccccc1N1C2=C(C(=O)CC(C)(C)C2)[C@]2(O)C(=O)c3ccccc3[C@]12O (racemic) | > 100 µg/mL
53 | CC1(C)CC(=O)C2=C(C1)N(c1ccc(Br)cc1)[C@@]1(O)c3ccccc3C(=O)[C@@]21O (racemic) | > 100 µg/mL
54 | COc1cccc(N2C3=C(C(=O)CC(C)(C)C3)[C@]3(O)C(=O)c4ccccc4[C@]23O)c1 (racemic) | > 100 µg/mL

Tested on: MAT-Ly-Lu
Experiment: as §3
Assay type: functional, cell-based
Conditions: not given
In short: as §2

Row | SMILES | inhibition
55 | Cc1cc(N)c2ccccc2[n+]1CCCCCCCCCC[n+]1c(C)cc(N)c2ccccc21 [DEQUALINIUM] | Dose-dependent effect
56 | O=C1CCCC2=C1[C@]1(O)C(=O)c3ccccc3[C@]1(O)N2c1ccc(Cl)cc1 (racemic) | Dose-dependent effect
57 | CC1(C)CC(=O)C2=C(C1)N(c1ccc(Cl)cc1)[C@@]1(O)c3ccccc3C(=O)[C@@]21O (racemic) | Dose-dependent effect
